ChEMBL document CHEMBL1148749, “Targeting plague virulence factors: a combined machine learning method and multiple conformational virtual screening for the discovery of Yersinia protein kinase A inhibitors” (J Med Chem, 2007)

What was measured:
[1] = Inhibition of MAPK; design: species or system Homo sapiens
Protein kinase C (PKC) = test: Inhibition of PKC; design: species or system Homo sapiens
[2] = Inhibition of Yersinia sp. PKA
How it was run: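 YpkA kinase activity measured by radiological assay with enzyme at 0.15 μM; IC50 values determined from this assay.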

Row | Structure (SMILES) | IC50 [1] [µM] | IC50 (Protein kinase C (PKC)) [µM] | IC50 [2] [µM]
1 | O=C1NC(=O)C(=Cc2ccc(Sc3ccc(Cl)cc3)c([N+](=O)[O-])c2)C(=O)N1 | 63 | > 200 | 5.87
2 | O=C1c2ccccc2C(=O)c2cc(S(=O)(=O)Nc3cccc([N+](=O)[O-])c3)ccc21 | > 200 | 165 | 19.8
3 | C=CCN1C(=O)NC(=O)/C(=C/c2ccc(-c3cc([N+](=O)[O-])ccc3Cl)o2)C1=O | 54.5 | 205.16 | 9.72
4 | O=C1Nc2ccc(Br)cc2/C1=C1/SC(=S)N(c2cccc(Cl)c2)C1=O | 2.45 | > 200 | 1.81
